In brackets after ≈: the same amount, converted by molar mass.
Legend:
Format in all cases: functional
[1] = tested on: Staphylococcus epidermidis; assay: Antibacterial activity against Staphylococcus epidermidis MTCC 435 after 18 hrs; conditions: MTCC 435, 18 h
Procedure, shortened: (§1)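 Disc diffusion (Kirby–Bauer) on Mueller-Hinton agar inoculated with fresh bacteria at 1-5 × 10^4 cfu mL-1. Compounds were dissolved in DMF at a range of concentrations, and discs were placed in triplicate. Plates were incubated at 30 °C for 18 h. MIC was taken as the lowest concentration giving no visible bacterial growth on the plate.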

Pseudomonas aeruginosa = assay: Antibacterial activity against Pseudomonas aeruginosa MTCC 424 after 18 hrs; conditions: MTCC 424, 18 h; procedure, shortened: as §1
Escherichia coli = assay: Antibacterial activity against Escherichia coli MTCC 448 after 18 hrs; conditions: MTCC 448, 18 h; procedure, shortened: as §1
Vibrio = assay: Antibacterial activity against Vibrio species after 18 hrs; procedure, shortened: as §1
Bacillus subtilis = assay: Antibacterial activity against Bacillus subtilis MTCC 441 after 18 hrs; conditions: MTCC 441, 18 h; procedure, shortened: as §1

| MIC [1] [µg/mL] | MIC (Pseudomonas aeruginosa) [µg/mL] | MIC (Escherichia coli) [µg/mL] | MIC (Vibrio) [µg/mL] | MIC (Bacillus subtilis) [µg/mL] | Structure (SMILES) |
| --- | --- | --- | --- | --- | --- |
| 14 (≈ 33.6 µM) | > 25 | 16 (≈ 38.4 µM) | 23 (≈ 55.2 µM) | 9 (≈ 21.6 µM) | Cc1ccc(S(=O)(=O)NNC(=O)c2cccnc2Nc2ccc(Cl)cc2)cc1 |
| 16 (≈ 38 µM) | > 25 | 18 (≈ 42.8 µM) | 21 (≈ 49.9 µM) | 10 (≈ 23.8 µM) | O=C(NNS(=O)(=O)c1ccc(Cl)cc1)c1cccnc1Nc1ccc(F)cc1 |
| 20 (≈ 79.9 µM) | 22 (≈ 87.9 µM) | 15 (≈ 59.9 µM) | 13 (≈ 51.9 µM) | 18 (≈ 71.9 µM) | Nc1ccc(S(=O)(=O)Nc2ncccn2)cc1 [SULFADIAZINE] |
| > 512 | > 512 | > 128 | > 512 | > 128 | Nc1ccc(S(N)(=O)=O)cc1 [SULFANILAMIDE] |

The next lines start with the molecule.

| Structure (SMILES) | MIC [1] [µg/mL] | MIC (Pseudomonas aeruginosa) [µg/mL] | MIC (Escherichia coli) [µg/mL] | MIC (Vibrio) [µg/mL] | MIC (Bacillus subtilis) [µg/mL] |
| --- | --- | --- | --- | --- | --- |
| O=C(NNS(=O)(=O)c1ccc(F)cc1)c1cccnc1Nc1ccc(F)cc1 | 20 (≈ 49.5 µM) | > 25 | 13 (≈ 32.1 µM) | 22 (≈ 54.4 µM) | 10 (≈ 24.7 µM) |
| COc1ccc(Nc2ncccc2C(=O)NNS(=O)(=O)c2ccc(C)cc2)cc1 | 17 (≈ 41.2 µM) | > 25 | 15 (≈ 36.4 µM) | 19 (≈ 46.1 µM) | 8 (≈ 19.4 µM) |
| O=C(NNS(=O)(=O)c1ccccc1)c1cccnc1Nc1ccccc1 | 21 (≈ 57 µM) | > 25 | 20 (≈ 54.3 µM) | 20 (≈ 54.3 µM) | 17 (≈ 46.1 µM) |
| CC(=O)Nc1ccc(S(=O)(=O)NNC(=O)c2cccnc2Nc2ccc(F)cc2)cc1 | 19 (≈ 42.8 µM) | > 25 | 20 (≈ 45.1 µM) | 22 (≈ 49.6 µM) | 16 (≈ 36.1 µM) |
